Experimental data reported in article PMC7341966 (Journal of medicinal chemistry, 2018).
Square brackets hold non-standard residues; d marks the D form. Peptide text beside a SMILES is read from it. * marks the point of attachment. X4 = CC[C@H](C)[C@@H](OC(=O)[C@H](Cc1ccccc1)N(C)C)C(=O)*; X1 = CC[C@H](C)[C@@H](OC(=O)/C=C/c1ccccc1)C(=O)*; X3 = CC[C@H](C)[C@@H](OC(=O)/C=C\c1ccccc1)C(=O)*; X5 = CC[C@H](C)[C@@H](OC(=O)C#Cc1ccccc1)C(=O)*; X2 = CC[C@H](C)[C@@H](OC(=O)CCc1ccccc1)C(=O)*; Hmp(2R,3S) = CC[C@H](C)[C@@H](O)C(=O)O; dNMeF = CN[C@H](Cc1ccccc1)C(=O)O; NMeL = CN[C@@H](CC(C)C)C(=O)O; dHiv = CC(C)[C@@H](O)C(=O)O

What was measured:
SSTR3 = SSTR3 (Homo sapiens, UniProt P32745); assay: PathHunter β-Arrestin GPCR assay, antagonist mode; type: cell-based; conditions: dose-response starting at 20 μM, duplicate
Sequence of SSTR3 (P32745 whole entry): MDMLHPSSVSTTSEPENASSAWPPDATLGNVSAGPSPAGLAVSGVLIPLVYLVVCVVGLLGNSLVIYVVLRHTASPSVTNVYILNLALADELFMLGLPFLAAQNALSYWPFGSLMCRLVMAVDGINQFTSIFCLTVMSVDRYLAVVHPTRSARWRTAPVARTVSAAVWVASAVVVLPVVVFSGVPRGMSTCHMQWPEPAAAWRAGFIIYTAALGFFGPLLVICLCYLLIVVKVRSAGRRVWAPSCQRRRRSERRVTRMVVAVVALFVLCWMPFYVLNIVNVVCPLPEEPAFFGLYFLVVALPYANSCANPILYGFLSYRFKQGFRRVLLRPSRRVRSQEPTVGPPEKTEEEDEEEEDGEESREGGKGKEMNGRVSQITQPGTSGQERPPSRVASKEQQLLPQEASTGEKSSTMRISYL

[1] = target: KLK7 (substrates desmoglein-2 and E-cadherin) (Homo sapiens, UniProt P49862); assay: Cleavage of KLK7 downstream substrates, biochemical assay; conditions: 10 μM
Sequence of KLK7 (substrates desmoglein-2 and E-cadherin) (P49862 30-253): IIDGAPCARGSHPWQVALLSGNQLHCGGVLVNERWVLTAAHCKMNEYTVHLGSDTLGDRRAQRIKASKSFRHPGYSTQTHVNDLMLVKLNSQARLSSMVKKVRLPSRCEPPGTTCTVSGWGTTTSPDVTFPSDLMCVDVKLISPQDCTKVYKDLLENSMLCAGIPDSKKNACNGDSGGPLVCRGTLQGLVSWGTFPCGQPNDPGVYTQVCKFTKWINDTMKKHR

[2] = test system: MDA-MB-231 breast cancer cells; assay: MTT cell viability assay in MDA-MB-231 cells; type: cell-based; conditions: MDA-MB-231, 48 h; for cytotoxicity: MTT, up to 100 μM
How it was run: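 MDA-MB-231 cells kept in DMEM with 10% FBS were seeded at 10,000 cells/well. After 24 h they were exposed to graded test compound or DMSO solvent control for 48 h. Viability was measured by MTT.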

CCR10 = target: T1, CCR10 (Homo sapiens, UniProt P46092); assay: PathHunter β-Arrestin GPCR assay, antagonist mode; type: cell-based; conditions: dose-response starting at 20 μM, duplicate
T1 sequence (P46092 1-362): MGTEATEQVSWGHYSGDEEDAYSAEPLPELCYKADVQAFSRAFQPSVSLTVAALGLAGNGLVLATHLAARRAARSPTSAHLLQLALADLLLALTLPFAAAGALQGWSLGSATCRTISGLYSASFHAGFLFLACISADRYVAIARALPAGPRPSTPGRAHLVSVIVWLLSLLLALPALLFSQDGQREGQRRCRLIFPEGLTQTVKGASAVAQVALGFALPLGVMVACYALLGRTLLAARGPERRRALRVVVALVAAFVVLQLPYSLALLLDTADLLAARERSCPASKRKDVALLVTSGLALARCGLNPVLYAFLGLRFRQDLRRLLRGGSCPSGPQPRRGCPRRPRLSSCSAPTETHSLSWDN

[3] = test system: MDA-MB-468 breast cancer cells; assay: Dsg-2 shedding in MDA-MB-468 cells; type: cell-based
Kallikrein 7 (KLK7) = Kallikrein 7 (KLK7) (Homo sapiens, UniProt P49862); assay: Protease inhibition assay, fluorescent peptide substrate; type: biochemical
Sequence of Kallikrein 7 (KLK7) (P49862 30-253): as the sequence (P49862 30-253) above

[4] = test system: MDA-MB-468 breast cancer cells; assay: Transwell migration assay, MDA-MB-468 cells; type: cell-based; conditions: 48 h
How it was run: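 5000 MDA-MB-468 cells in DMEM with 10% FBS were treated with graded test compound or solvent control. They were seeded into 8 μm pore PET transwell inserts, with the same compound concentration in complete medium on the other side. After 48 h at 37 °C, 5% CO2, non-migrated cells were swabbed off, and migrated cells were crystal violet-stained and counted microscopically. Triplicate.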

[5] = test system: CXCR7, CCR10, OXTR, SSTR3, and TACR2; assay: GPCR secondary screen, dose-response against the five hits; type: cell-based; conditions: up to 20 μM
How it was run: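 Secondary β-arrestin (PathHunter) screen on the five receptors, run in agonist and antagonist modes. Dosing was 10 points by 3-fold serial dilution from 20 μM, in duplicate, with 1% vehicle. Chemiluminescent β-galactosidase read after 1 h detection at RT.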

plasma kallikrein = conditions: read-out: Ki plasma kallikrein; cited from earlier work
OXTR = target: T2, OXTR (Homo sapiens, UniProt P30559); assay: PathHunter β-Arrestin GPCR assay, antagonist mode; type: cell-based; conditions: dose-response starting at 20 μM, duplicate
T2 sequence (P30559 1-389): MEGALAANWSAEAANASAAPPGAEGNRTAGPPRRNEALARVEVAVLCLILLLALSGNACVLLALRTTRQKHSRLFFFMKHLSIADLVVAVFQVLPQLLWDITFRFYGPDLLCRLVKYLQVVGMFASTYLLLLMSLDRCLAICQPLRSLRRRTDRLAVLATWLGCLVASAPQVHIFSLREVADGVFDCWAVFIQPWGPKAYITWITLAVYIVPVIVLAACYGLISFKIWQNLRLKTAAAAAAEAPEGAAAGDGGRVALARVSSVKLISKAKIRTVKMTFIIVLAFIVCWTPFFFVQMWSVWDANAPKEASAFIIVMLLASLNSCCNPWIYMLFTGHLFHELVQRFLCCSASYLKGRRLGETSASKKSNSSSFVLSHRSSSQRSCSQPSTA

MDA-MB-231 cells [6] = assay: Transwell migration assay, MDA-MB-231 cells; type: cell-based; conditions: 10 μM, 48 h
How it was run: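 Transwell inserts with 8 μm pore PET membrane; MDA-MB-231 cells were exposed to test compound or solvent control. After incubation, non-migrated cells were wiped off, and migrated cells were crystal violet-stained and counted under a microscope.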

[7] = test system: panel of 241 GPCR targets; assay: GPCR profiling, gpcrMAX and orphanMAX panels; type: cell-based; conditions: 10 μM; hit = > 50% activity or inhibition
How it was run: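 PathHunter β-arrestin enzyme fragment complementation in HEK293, CHO or U2OS lines stably expressing ProLink-tagged GPCR and EA-tagged β-arrestin. Test compound was 10 μM, one also at 20 μM; vehicle 1% final. Agonist mode: 90 or 180 min at 37 °C or RT. Chemiluminescence read after 1 h detection reagent. % activity/inhibition taken versus vehicle and control ligand.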

MDA-MB-231 cells [8] = assay: CCL27-induced proliferation of MDA-MB-231 cells; type: cell-based; conditions: serum deprived conditions, 48 h
How it was run: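 MDA-MB-231 cells (10,000/well) were seeded in serum-free DMEM for 24 h. For the CCL27 response, cells got graded CCL27 for 48 h. For inhibition, cells were pretreated with test compound for 2 h, then given CCL27 (1 μg/mL final) and incubated 48 h. Viability was read by MTT against solvent control. Mean ± SD, n = 3, two-tailed unpaired t test.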

Molecule: CC[C@H](C)[C@@H](OC(=O)CCc1ccccc1)C(=O)N1CCC[C@H]1C(=O)NCC(=O)N(C)[C@@H](CC(C)C)C(=O)N[C@@H](C)C(=O)N(C)[C@H](Cc1ccccc1)C(=O)N1CCC[C@H]1C(=O)OC [Compound 6, dehydro-brintonamide D/E] (X2-PG[NMeL]A[dNMeF]P-OMe)
- IC50 antagonist SSTR3 (SSTR3): inactive

Molecule: CC[C@H](C)[C@@H](OC(=O)/C=C/c1ccccc1)C(=O)N1CCC[C@H]1C(=O)NCC(=O)N(C)[C@@H](CC(C)C)C(=O)N[C@@H](C)C(=O)N(C)[C@H](Cc1ccccc1)C(=O)N1CCC[C@H]1C(=O)OC [Compound 4, brintonamide D] (X1-PG[NMeL]A[dNMeF]P-OMe)
- cleavage of KLK7 downstream substrates desmoglein-2 and E-cadherin [1]: partially inhibited
- cytotoxic effects ([2]; up to 10 μM (Figure 6B)): no cytotoxic effects
- IC50 antagonist CCR10 (CCR10): submicromolar activity
- Dsg-2 shedding [3]: unable to decrease Dsg-2 shedding
- IC50 (Kallikrein 7 (KLK7)): ~20 µM
- migration of MDA-MB-468 cells [4]: inhibiting the migration
- activity against the tested GPCR targets [5]: active against all five tested GPCR targets

Molecule: CC[C@H](C)[C@@H](OC(=O)/C=C\c1ccccc1)C(=O)N1CCC[C@H]1C(=O)NCC(=O)N(C)[C@@H](CC(C)C)C(=O)N[C@@H](C)C(=O)N(C)[C@H](Cc1ccccc1)C(=O)N1CCC[C@H]1C(=O)OC [Compound 5, brintonamide E] (X3-PG[NMeL]A[dNMeF]P-OMe)
- IC50 antagonist SSTR3 (SSTR3): inactive

Molecule: Ecallantide
- Ki (plasma kallikrein): 0.025 nM

Molecule: CC[C@H](C)[C@@H](OC(=O)C#Cc1ccccc1)C(=O)N1CCC[C@H]1C(=O)NCC(=O)N(C)[C@@H](CC(C)C)C(=O)N[C@@H](C)C(=O)N(C)[C@H](Cc1ccccc1)C(=O)N1CCC[C@H]1C(=O)OC [Compound 7, dihydro-brintonamide D/E] (X5-PG[NMeL]A[dNMeF]P-OMe)
- activity against the tested GPCR targets [5]: did not exhibit any activity

Molecule: CC[C@H](C)[C@@H](OC(=O)[C@H](Cc1ccccc1)N(C)C)C(=O)N1CCC[C@H]1C(=O)NCC(=O)N(C)[C@@H](CC(C)C)C(=O)N[C@@H](C)C(=O)N(C)[C@H](Cc1ccccc1)C(=O)N1CCC[C@H]1C(=O)OC [Compound 3, brintonamide C] (X4-PG[NMeL]A[dNMeF]P-OMe)
- IC50 antagonist OXTR (OXTR): did not show any activity
- IC50 antagonist CCR10 (CCR10): did not show any activity

Molecule: COC(=O)[C@@H]1CCCN1C(=O)[C@@H](Cc1ccccc1)N(C)C(=O)[C@H](C)NC(=O)[C@H](CC(C)C)N(C)C(=O)CNC(=O)[C@@H]1CCCN1C(=O)[C@H](O)C(C)C [Compound 2, brintonamide B] (H-[dHiv]PG[NMeL]A[dNMeF]P-OMe)
- cytotoxicity [2]: did not show any cytotoxicity
- activity against the tested GPCR targets [5]: did not show any activity

Molecule: CC[C@H](C)[C@@H](O)C(=O)N1CCC[C@H]1C(=O)NCC(=O)N(C)[C@@H](CC(C)C)C(=O)N[C@@H](C)C(=O)N(C)[C@H](Cc1ccccc1)C(=O)N1CCC[C@H]1C(=O)OC [Compound 1, brintonamide A] ({Hmp(2R,3S)}-PG[NMeL]A[dNMeF]P-OMe)
- inhibition of migration (MDA-MB-231 cells [6]): inactive
- cytotoxicity [2]: did not show any cytotoxicity
- hits in GPCR profiling [7]: did not show any hits
- IC50 (Kallikrein 7 (KLK7)): ~20 µM
- activity against the tested GPCR targets [5]: did not show any activity

B1: CCL27: C-C motif chemokine ligand 27, ligand of CCR10 (protein, UniProt Q9Y4X3 25-112, looked up)
C-C motif chemokine 27: FLLPPSTACCTQLYRKPLSDKLLRKVIQVELQEADGDCHLQAFVLHLAQRSICIHPQNPSLSQWFEHQERKLHGTLPKLNFGMLRKMG
- cell proliferation in response to CCL27 stimulation (MDA-MB-231 cells [8]): increased in a dose-dependent manner
